In experiment [1] the test system is dermal fibroblasts (BJ ATCC CRL-2522). Description: MTT antiproliferative assay on normal cells, 72 h exposure. It is filed as cell-based, human. The following applies: read-out: IC50 Fibroblast. The procedure, abridged:
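Human BJ dermal fibroblasts were grown in DMEM at 37°C under humidified 5% CO2. Cells were detached with 0.25% trypsin/0.53 mM EDTA, counted by trypan blue, seeded in 96-well plates and left 24 h to attach, then exposed to test compound or no drug for 72 h. IC50 was taken from a logarithmic trend line.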
Background: Tetrazolium assays rely on reduction of a dye to a coloured formazan, in cell work by metabolically active cells.

Experiment [2] concerns neuroblastoma SH-SY5Y. Briefly: MTT antiproliferative assay, 72 h exposure. It is filed as cell-based, human. In short, it runs like this: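 SH-SY5Y cells were kept in 1:1 EMEM/F12 with 10% FBS at 37°C under 5% CO2. After trypsin/EDTA detachment and trypan-blue counting, cells were plated in 96-well format and allowed 24 h to attach. They were then incubated ±test compound for 72 h. IC50 was derived from a logarithmic trend line of the cytotoxicity plots.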

The term IC50 denotes the point on the concentration scale where inhibition reaches its midpoint.

`CC(=O)O.CCN(CC)CC[n+]1ccc2c(C)c3[nH]c4ccc(O)cc4c3c(C)c2c1` [Compound 3]: the IC50 stood at 303 ± 1 nM in experiment [1] and 1060 ± 190 nM in experiment [2] (read-out: IC50 SH-SY5Y, MTT, 72 h). For the same molecule, the “% SH-SY5Y 10µM (percentage inhibition)” value in experiment [2] (10 µM, 72 h exposure) is reported as 74.22 ± 0.025%. For the same molecule, the “% SH-SY5Y 50µM (percentage inhibition)” value in experiment [2] (50 µM, 72 h exposure) is reported as 78.23 ± 0.057%.

Values taken from article PMC9924312 (Asian Pacific Journal of Cancer Prevention : APJCP, 2022).
